This is a sample that favours compounds with a hit; in the whole collection about 2.6% have one here.
Hsp70 activator – transcriptional activators of Hsp70; HeLa Hsp70 promoter luciferase reporter, luminescence; scaled: vehicle 0, proteasome-inhibitor control 100%; activation, % at 10 µM; actives 0.04% (n = 200,000);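 active means activation above the mean across all tested compounds plus 3 SD, cutoff set per campaign, cut at about 5.5% in these data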;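 further: 100% = MG132 at 30 µM as the positive control and 0% = DMSO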
HSF1 inhib – HSF1 inhibition; NIH3T3-HGL HSE-luciferase, MG132-induced, luminescence 8 h; stronger effect = lower value; activity change, negative = inhibition, % at 7.5 µM (by protocol); actives 0.77% (n = 300,000); AID 2098;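 active means more than half of replicate wells show activity change below -50%, luminescence cut by over half; inconclusive means some wells, but at most half, below -50%; inactive means no replicate well below -50%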;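 further: luciferase reports HSF-1 transcriptional activity via heat shock element; 0% = median of DMSO wells and -100% = zero luminescence signal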
HSF1 activator – increases HSF-1 driven luciferase reporter signal | NIH3T3-HGL HSF-1 luciferase reporter, MG132, 8 h; 100% = twice DMSO control signal | AID 504408 | actives 1.7% (n = 300,000) | activation, % at 9 µM;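 active means mean replicate activation of at least 50% with a set share of replicates each reaching 50%; inconclusive means only one of those two conditions met; inactive means mean below 50% and too few replicates reaching it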;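 further: 0% = median of the neutral control wells and 100% = twice that signal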
HSV augment – HSV replication enhancement. actives 0.005% (n = 220,000). HSV replication augmentation in cells, fold increase. maximum fold increase; in the data active means maximum fold increase above about 1.5; inconclusive means no clear call, values can overlap the other calls; tested in PC3 cells
Rad51 HR inh – blocks human Rad51 in homologous recombination; inhibition, % at 10 µM; actives 0.085% (n = 200,000); hRad51 DNA strand exchange, fluorescence dequenching;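 active means inhibition above 40% at the single screening dose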;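 further: 0% = DMSO control wells and 100% = blanks with heterologous ssDNA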
Target sequence (Q06609 whole entry, looked up): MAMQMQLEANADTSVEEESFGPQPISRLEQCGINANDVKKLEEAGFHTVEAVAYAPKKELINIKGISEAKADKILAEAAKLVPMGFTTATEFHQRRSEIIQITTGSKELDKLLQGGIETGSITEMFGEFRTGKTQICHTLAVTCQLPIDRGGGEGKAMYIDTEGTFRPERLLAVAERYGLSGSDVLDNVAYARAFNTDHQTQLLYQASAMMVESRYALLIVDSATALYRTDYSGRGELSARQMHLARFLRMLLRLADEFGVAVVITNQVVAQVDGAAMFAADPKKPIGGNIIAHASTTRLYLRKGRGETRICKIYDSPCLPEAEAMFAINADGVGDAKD
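Test system: preformed human Rad51 ssDNA filaments. Compound dosing: single dose, 10 µM final compound. Incubation: filaments 15 min 37 °C, then compound 30 min. Technique: FRET fluorescence dequenching, excitation 485 nm, emission 520 nm. Read-out basis: percent inhibition from fluorescence, normalised to plate control and blank means. Benchmarks: plate controls and plate blanks.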
Mdm2 ligase inh – inhibitors of human Mdm2 E3 ubiquitin ligase; Q00987; cell-based MDM2 ubiquitination luciferase reporter, 2 h; 0 = plate control, 100 = twice control, blank-subtracted; signal enhancement, % at 5 µM; actives 0.11% (n = 210,000);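 active means signal enhancement of 30% or more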;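 further: luminescence tracks abundance of the self-degrading MDM2-luciferase fusion protein; higher signal means inhibition of MDM2 E3 ligase activity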
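Assay system: stable mammalian line carrying autodegrading MDM2–luciferase fusion reporter; amount: 2000 cells seeded into each well; buffer or medium: DMEM; benchmarks: plate control and blank wells; signal: luciferase luminescence; timing: 2 h compound exposure at 37 °C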
Numbers without * were called inactive.

O=C(c1ccc2c(=O)n(Cc3ccc4c(c3)OCO4)c(=S)[nH]c2c1)N1CCCCC1 was read as Hsp70 activator 0, HSF1 inhib -4, HSF1 activator -19, HSV augment inactive, Rad51 HR inh -7 and Mdm2 ligase inh 5.
Screening O=C(CSC(=S)N1CCCC1)c1ccccc1 returned HSF1 inhib 24 and HSF1 activator 55*.
Screening c1ccc(CCNc2nc(-c3ccccn3)nc3ccccc23)cc1 returned HSF1 inhib -3, HSF1 activator 10, HSV augment inactive, Rad51 HR inh 2 and Mdm2 ligase inh -11.
`O=S(=O)(NC1Cc2ccccc2C1)c1ccccc1` gave HSF1 inhib 1 and HSF1 activator 9.
Screening O=C(O)c1cccc(NC(=O)c2ccc(COc3ccc(Cl)cc3)cc2)c1 returned HSF1 inhib 31 and HSF1 activator 39.
Cc1cccc2nc(-c3cccc(NC(=O)c4ccc(Cl)cc4)c3)cn12 was read as Hsp70 activator 0, HSF1 inhib 11 and HSF1 activator 11.
C=CCc1cccc(CNc2nc3ccccc3n2CCN2CCOCC2)c1O was read as Hsp70 activator 0, HSF1 inhib 88, HSF1 activator 118*, HSV augment inactive, Rad51 HR inh 0 and Mdm2 ligase inh -21.
ONc1cccnc1-n1nc(C(F)(F)F)cc1C(F)(F)F was read as Hsp70 activator 0, HSF1 inhib -4, HSF1 activator 3, HSV augment inactive, Rad51 HR inh -3 and Mdm2 ligase inh 1.
`O=C(/C=C/c1ccc2c(c1)OCO2)c1ccc[nH]1` gave Hsp70 activator 0, HSF1 inhib 26, HSF1 activator 62*, HSV augment inactive, Rad51 HR inh 14 and Mdm2 ligase inh -14.
Screening COC(=O)c1nc(N)sc1-c1ccccc1 returned Hsp70 activator 0, HSV augment inactive, Rad51 HR inh 76* and Mdm2 ligase inh 8.
Screening CCC(C(=O)NC(C)(C)C)N(Cc1ccc(F)cc1)C(=O)c1snc(C(N)=O)c1N (configuration not stated) returned HSF1 inhib -67* and HSF1 activator -77.
`O=C(CSc1nnc(-c2cccnc2)o1)Nc1ccccc1F` gave HSF1 inhib 14 and HSF1 activator 9.
For COc1ccc(Cl)cc1NC(=S)N(CCN1CCOCC1)C1CCN(C(C)=O)CC1 the results were Hsp70 activator 0, HSF1 inhib -8, HSF1 activator -3, HSV augment inactive, Rad51 HR inh -5 and Mdm2 ligase inh -20.
`O=C(NCc1ccccc1)c1onc(CSc2ccc(F)cc2)c1C(=O)NCc1ccccc1` gave HSF1 inhib -1, HSF1 activator -15, HSV augment inactive and Rad51 HR inh -4.
For CC(C)(C)n1ncc2c(=O)n(CC(=O)OCc3ccccc3)cnc21 the results were Hsp70 activator 0, HSF1 inhib -73*, HSF1 activator -74, HSV augment inactive, Rad51 HR inh 3 and Mdm2 ligase inh 0.
COc1cc(NC(=O)CSc2c3c(nc4ccccc24)CCC3)cc(OC)c1OC was read as Hsp70 activator 0, HSF1 inhib 31, HSF1 activator 35, HSV augment inactive, Rad51 HR inh -4 and Mdm2 ligase inh -18.
Screening Clc1ccc(-c2nnc(CCc3ccccc3)o2)c(Cl)c1 returned Hsp70 activator 0, HSF1 inhib 35, HSF1 activator 69*, HSV augment inactive, Rad51 HR inh 4 and Mdm2 ligase inh -13.
`Cc1ccc(C)c(OC(=O)c2cncc(Br)c2)c1` gave Hsp70 activator 0, HSF1 inhib -5, HSF1 activator 4, HSV augment inactive and Mdm2 ligase inh 3.
CCOC(=O)C1=NN(C(=O)c2ccccc2)C(O)(c2ccc(C)cc2)C1 (configuration not stated) was read as Hsp70 activator 0, HSF1 inhib 227, HSF1 activator 318*, HSV augment inconclusive, Rad51 HR inh -7 and Mdm2 ligase inh 2.
CCN1CCSc2ccc(C(=O)NCc3ccc(OC(C)C)cc3)cc21 was read as HSF1 inhib 60 and HSF1 activator 77*.
`CC1=C(C(=O)OCc2ccc3c(c2)OCO3)C(c2ccc(F)cc2)NC(=O)N1` (configuration not stated) gave Hsp70 activator 0, HSF1 inhib -54*, HSF1 activator -63, HSV augment inactive, Rad51 HR inh 1 and Mdm2 ligase inh -7.
For Cc1[nH]c2ccccc2c1C(=O)/C=C/c1ccccc1Cl the results were Hsp70 activator 0, HSF1 inhib 84, HSF1 activator 113*, HSV augment inactive, Rad51 HR inh -3 and Mdm2 ligase inh -8.
`NC(=O)CCN1CCN(CCOC2Cc3cc(Cl)ccc3Sc3ccccc32)CC1` (configuration not stated) gave Hsp70 activator 0, HSF1 inhib 20, HSF1 activator 59*, HSV augment inactive, Rad51 HR inh 12 and Mdm2 ligase inh -14.
Screening CSCCC(NC(=O)c1ccc(Cl)cc1)C(=O)NC(C)(C)C (configuration not stated) returned Hsp70 activator 0, HSF1 inhib 0, HSF1 activator 8, HSV augment inactive, Rad51 HR inh -2 and Mdm2 ligase inh -15.
For O=C1/C(=C/c2ccncc2)Cc2ccccc21 the results were HSF1 inhib 1 and HSF1 activator -16.
For COc1ccc2c(c1)CCc1c(C(=O)N(C)c3ccccc3)noc1-2 the results were Hsp70 activator 1, HSF1 inhib 37, HSF1 activator 69*, HSV augment inactive, Rad51 HR inh 6 and Mdm2 ligase inh -7.
For Cc1ccc(NC(=O)c2ccccc2)cc1 the results were Hsp70 activator 0, HSF1 inhib 23, HSF1 activator 25, HSV augment inactive, Rad51 HR inh 6 and Mdm2 ligase inh -37.
For C=C1CCN(C(C(=O)OC)C(C)C)S(=O)(=O)c2ccccc21 (configuration not stated) the results were HSF1 inhib -6, HSF1 activator -6, HSV augment inactive, Rad51 HR inh -5 and Mdm2 ligase inh 33*.
Screening O=C(c1cc(COc2c(F)cccc2F)on1)N1CCc2ccccc2C1 returned Hsp70 activator 0, HSF1 inhib 2, HSF1 activator 7, HSV augment inactive, Rad51 HR inh 0 and Mdm2 ligase inh 5.
`COCCCN1CC(=O)N2C(c3cccc(OC)c3OC)c3[nH]c4ccccc4c3C[C@H]2C1=O` (some centres not stated) gave HSF1 inhib -4 and HSF1 activator 2.
For Nc1nc(NCc2ccco2)nc(NC2CCCCC2)c1[N+](=O)[O-] the results were HSF1 inhib -72*, HSF1 activator -79, HSV augment inactive, Rad51 HR inh -8 and Mdm2 ligase inh 5.
Screening CCOC(=O)/C(C#N)=C/c1c(N2CCN(c3ccccc3)CC2)nc2ccccn2c1=O returned HSF1 inhib 56 and HSF1 activator 93*.

Screens: PubChem, several laboratories
